Only a selection was taken, and hits are over-represented in it overall.
ABCB1 inh: human ABCB1 inhibition, ABCG2 as counter-screen. P08183. CCRF-Adr cells, JC-1 efflux, flow cytometry. inhibition, % at 6.6 µM. hit rate 0.067% among 190,000. AID 1326; in the data active = inhibition above about 40%;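 note: 0% = vehicle and 100% = reference inhibitor; higher value means more JC-1 retained so stronger ABCB1 efflux block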
Target sequence (P08183 whole entry, looked up): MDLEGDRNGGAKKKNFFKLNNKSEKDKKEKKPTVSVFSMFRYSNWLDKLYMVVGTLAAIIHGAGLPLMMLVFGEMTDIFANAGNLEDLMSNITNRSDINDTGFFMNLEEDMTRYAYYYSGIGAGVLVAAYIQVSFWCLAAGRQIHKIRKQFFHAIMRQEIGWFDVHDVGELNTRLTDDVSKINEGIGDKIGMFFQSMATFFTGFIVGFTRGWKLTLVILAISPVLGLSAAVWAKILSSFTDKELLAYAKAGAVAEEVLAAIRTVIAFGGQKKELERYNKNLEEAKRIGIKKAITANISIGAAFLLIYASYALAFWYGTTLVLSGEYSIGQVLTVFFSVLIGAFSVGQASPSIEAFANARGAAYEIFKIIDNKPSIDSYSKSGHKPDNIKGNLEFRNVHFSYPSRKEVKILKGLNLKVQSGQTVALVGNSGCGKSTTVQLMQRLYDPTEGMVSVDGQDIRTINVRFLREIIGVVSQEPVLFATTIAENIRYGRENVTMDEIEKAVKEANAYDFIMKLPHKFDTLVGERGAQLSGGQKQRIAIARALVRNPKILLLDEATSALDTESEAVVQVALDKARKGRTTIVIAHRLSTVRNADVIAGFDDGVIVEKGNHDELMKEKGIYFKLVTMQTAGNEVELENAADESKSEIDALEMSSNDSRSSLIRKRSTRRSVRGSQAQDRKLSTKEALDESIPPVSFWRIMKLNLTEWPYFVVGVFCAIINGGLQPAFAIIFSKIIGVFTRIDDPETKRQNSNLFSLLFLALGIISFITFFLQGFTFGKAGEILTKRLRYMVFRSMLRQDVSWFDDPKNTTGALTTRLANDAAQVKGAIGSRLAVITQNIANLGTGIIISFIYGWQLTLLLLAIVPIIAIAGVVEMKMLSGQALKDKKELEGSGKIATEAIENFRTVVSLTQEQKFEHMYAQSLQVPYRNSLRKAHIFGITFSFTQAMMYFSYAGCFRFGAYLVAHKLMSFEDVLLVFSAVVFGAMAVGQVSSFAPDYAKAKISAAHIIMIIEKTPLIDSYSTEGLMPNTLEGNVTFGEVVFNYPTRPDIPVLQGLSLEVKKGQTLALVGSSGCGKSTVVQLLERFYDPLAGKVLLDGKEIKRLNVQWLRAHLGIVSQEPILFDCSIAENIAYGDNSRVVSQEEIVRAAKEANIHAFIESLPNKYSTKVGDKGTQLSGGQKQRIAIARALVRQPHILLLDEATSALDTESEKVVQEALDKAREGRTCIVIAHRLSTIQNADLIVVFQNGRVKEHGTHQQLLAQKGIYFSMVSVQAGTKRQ
ABCG2 inh: blocks JC-1 efflux by human ABCG2 transporter; Q9UNQ0; IgMXP3 cells, flow cytometry; inhibition, % at 6.6 µM; hit rate 0.1% among 190,000;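 active = inhibition above 80%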;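 note: 0% = DMSO and 100% = nicardipine control wells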
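Incubation: cells with compound and JC-1, 10 min at 25 °C, rotating, no wash / Test system: IgMXP3 (ABCG2) plus far-red-tagged CCRF-Adr (ABCB1) cells / Compound dosing: one concentration, 6.6 µM final / Also added: JC-1 fluorescent substrate / Evaluation: efflux inhibition in percent versus controls / Detection: flow cytometry, 530 nm JC-1 signal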
FLuc act counter: affects firefly luciferase, flagging false hits in luciferase stimulation screens. P08659. AID 1027. activation factor at 10 µM. 200,000 tested, under 10 active. ATPlite luciferase biochemical, luminescence, 10 min; 0 = ATP-free wells, 1 = DMSO control;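 active = luciferase activation factor, scaled between plate controls, of at least 2 with compound at 10 µM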
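Material: Luciferase/luciferin reagent mix; Doses: test compounds dosed from 2 mM stocks in 100% DMSO; Schedule: 10 min incubation after luciferase reagent addition, room temperature; Measured by: luminescence from luciferase reaction; Read-out: luminescence gain marking luciferase activators.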
Diaphorase act: counter-screen for diaphorase-based assays: diaphorase activators and chemical reducers; Diaphorase/resazurin coupled assay, resorufin fluorescence, 16 min; stronger effect = higher value; 1 = vehicle wells, 0 = NADH-free wells; activation factor at 20 µM; hit rate 0.005% among 190,000;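 active = diaphorase activity raised at least twofold by the compound at 20 µM; inactive = activation factor below 2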
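Material: bacterial diaphorase enzyme (C. kluyveri); amount: enzyme 0.07 U/mL final; reagent: NADH substrate 0.114 mM plus resazurin dye 0.1 mM, final; doses: single compound dose of 20 µM, 1% DMSO final; timing: 16 min enzyme reaction, ambient temperature; measured by: fluorescence of resorufin, 544 nm excitation, 590 nm emission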
ABCB6 inh MLPCN: blocks the human ABCB6 transporter; AID 602162; hit rate 0.19% among 360,000; fluorescence ratio to DMSO, % at 10 µM; K562-ABCB6 porphyrin accumulation, flow cytometry, 1 h; stronger effect = lower value;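 active = fluorescence ratio to DMSO below 75%, the collection mean minus 3 SD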;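 note: signal is porphyrin accumulated inside mitochondria; 100% equals median channel fluorescence of DMSO control wells; lower ratio means ABCB6 inhibition with less porphyrin fluorescence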
FLuc inh counter: Photinus pyralis luciferase inhibition counter-screen | ATPLite firefly luciferase biochemical luminescence, 10 min | P08659 | inhibition, % at 10 µM | AID 1006 | hit rate 1.5% among 200,000;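 active = inhibition above about 50% when tested at 10 µM, limit read from the data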
ABCB1 confirm: inhibits human ABCB1 efflux, confirmed at single point; shares compounds with ABCG2 inh; CCRF-Adr cells, JC-1 efflux, flow cytometry; inhibition, % at 6.6 µM; hit rate 7% among 270;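 active = inhibition of pump activity above 50%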;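 note: 0% = DMSO and 100% = nicardipine full pump inhibition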
ABCG2 confirm: inhibits human ABCG2 efflux, confirmed at single point. shares compounds with ABCG2 inh. IgMXP3 cells, JC-1 efflux, flow cytometry. inhibition, % at 6.6 µM. hit rate 6% among 270. AID 1453;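 active = inhibition above 50%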;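 note: 0% = DMSO wells and 100% = nicardipine pump inhibitor wells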
IgMXP3 autofluor: compound fluoresces at 488/530 nm in IgMXP3 cells. shares compounds with ABCG2 inh. compound autofluorescence 488/530 nm, flow; stronger effect = higher value. fluorescence at 6.6 µM. hit rate 30% among 270. AID 1480;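 active = fluorescence in ABCG2-expressing cells above the plate's control-well mean plus 3 SD, cut at about 15 in these data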;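 note: median cell fluorescence with compound minus that of DMSO-treated control cells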
CCRF-Adr fluor: counter-screen for ABCB1 inhibitors: compound fluorescence in CCRF-Adr cells; shares compounds with ABCG2 inh; AID 1483; hit rate 30% among 270; fluorescence at 6.6 µM; compound autofluorescence 488/530 nm, flow cytometry; stronger effect = higher value;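 active = fluorescence beyond the plate control mean plus 3 SD, with a fluorescence-to-maximum score over 2, cut at about 25 in these data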
ABCB6 blocker 1: blocks the human ABCB6 transporter; shares compounds with ABCB6 inh MLPCN; K562-ABCB6 porphyrin accumulation, flow cytometry, 1 h; stronger effect = lower value; ratio response (% of DMSO), % at 10 µM; 700 tested, under 10 active;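 active = repeat-averaged ratio response below 75% of DMSO, the collection mean minus 3 SD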;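 note: median porphyrin fluorescence at 575 nm with 488 nm excitation from mitochondria; lower ratio means less porphyrin signal so ABCB6 inhibition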
* hit, by the source's call; . = no result shown.

SMILES	ABCB1 inh	ABCG2 inh	FLuc act counter	Diaphorase act	ABCB6 inh MLPCN	FLuc inh counter	others
O=c1[nH]c(=S)[nH]c(O)c1N=Nc1ccc(OC(F)F)cc1	-1	5	0.4	0.8	97	57*
Cc1cc(/C=C2\C(=O)NC(=O)N(C)C2=O)c(C)n1-c1ccc2c(c1)OCO2	2	14	0.4	0.9	96	61*
COc1ccc2c(c1)[C@@]13CCC=C[C@H]1[C@@H](C2)NCC3	.	.	.	.	102	.
Cc1cc(/C=C2/C(=O)NC(=O)N(C)C2=O)c(C)n1-c1ccccc1	1	5	0.4	0.9	107	62*
COc1ccc(N=Nc2c(O)[nH]c(=S)[nH]c2=O)cc1	0	2	0.4	0.7	101	59*
Cc1nonc1OCCNc1ccc([N+](=O)[O-])c2cccnc12	1	40	1	0.8	72*	1	ABCB6 blocker 1=112
CCCCn1c(O)c(C=NCCCn2ccnc2)c(=O)[nH]c1=O	1	2	1	1	100	0
Cc1ccc(NC(=O)CC[C@H]2O[C@@H](n3cnc4c(NC(=O)c5ccccc5)ncnc43)[C@H](O)[C@@H]2O)cc1C	.	.	.	.	99	.
O=C(N/N=C/c1c(O)n(C2CCCCC2)c(=S)[nH]c1=O)c1ccccc1	.	.	.	.	12*	.
Cn1nnc(CC[N+](C)(C)C)n1	.	.	.	.	109	.
COc1cccc(C(c2nnnn2Cc2ccccc2)N2CCC(n3c(=O)[nH]c4ccccc43)CC2)c1OC (stereo unspecified)	.	.	.	.	74*	.	ABCB6 blocker 1=96
COc1cccc(N=Nc2c(O)[nH]c(=S)[nH]c2=O)c1	.	.	.	.	93	.
CC(=O)Nc1ccccc1C(=O)OCC(=O)c1ccc2c(c1)OCCO2	-2	29	0.2	1	102	82*
CCC/C=N/O	.	.	.	.	102	.
CC(=O)Nc1ccccc1C(=O)OCC(=O)Nc1ncccn1	.	.	.	.	94	.
CN(C)C(=O)Oc1ccc(OCc2nc3ccccc3[nH]2)cc1	1	4	0.2	1	99	80*
COc1ccc(C(C)=O)cc1Cc1c(O)[nH]c(=S)[nH]c1=O	.	.	.	.	65*	.	ABCB6 blocker 1=102
CCC(=O)c1cn(Cc2ccccc2)c2ccccc12	1	3	1	0.9	97	-4
CN1CCC(=O)N(CCN=[N+]=[N-])CC1	.	.	.	.	104	.
CC1=NN(c2ccccc2)C(=O)C1/C=C1/C(=O)NC(=O)N(c2cccc(C)c2)C1=O (stereo unspecified)	0	0	0.9	0.8	.	13
CCOc1ccc(C(C)=O)cc1Cc1c(O)[nH]c(=S)[nH]c1=O	.	.	.	.	102	.
COC(=O)C1=C(c2ccc(-c3ccccc3)c(F)c2)C[C@@H]2CC[C@H]1N2C(=O)NCc1ccco1	.	.	.	.	94	.
C=C1C(=O)OC2CC3(C)OC3C3OC3C3=CC(OC3=O)C12 (stereo unspecified)	.	.	.	.	36*	.
Cc1cc(/C=C2\C(=O)NC(=O)N(c3ccc(F)cc3)C2=O)c(C)n1-c1cccc(C(=O)O)c1	0	0	1.1	0.9	98	-6
CNC(=O)Oc1cccc(-c2cn3cc(OC(=O)NC)ccc3n2)c1	0	0	0.3	0.6	106	73*
SMILES	ABCB1 inh	ABCG2 inh	FLuc act counter	Diaphorase act	ABCB6 inh MLPCN	FLuc inh counter	others
CNC(=O)Oc1ccc(-c2cn3cc(Cl)ccc3n2)cc1	1	19	0.1	0.8	103	93*
Cc1cc(C=C2C(=O)NC(=S)NC2=O)c(C)n1-c1ccc2c(c1)OCO2	-1	-7	0.6	0.5	99	39
CC(C)(C)n1cc(C(=O)c2ccc3ccccc3c2O)cn1	1	6	0.3	1	97	69*
CCn1cc(/C=c2/sc3n(c2=O)C2c4ccccc4OC(C)(N=3)C2C(=O)OC)c(C)n1 (stereo unspecified)	53*	26	1.1	0.8	90	-11	ABCB1 confirm=14;ABCG2 confirm=12;IgMXP3 autofluor=18*;CCRF-Adr fluor=13
CN(C)C(=O)Oc1ccc(OC(=O)N(C)C)cc1	0	0	1.1	0.9	95	-10
COc1cccc(N2C(=O)CC(=O)NC2=O)c1	0	-1	1.1	1	71*	-10	ABCB6 blocker 1=102
COC(=O)C1=C(c2ccc(OCc3ccccc3)cc2)C[C@@H]2CC[C@H]1N2C(=O)NCc1cccc(C(F)(F)F)c1	.	.	.	.	93	.
CN1CCN(C(=O)COc2ccc3ccccc3c2)CC1	.	.	.	.	101	.
CNC(=O)Oc1ccc2c(c1)C(=O)c1ccccc1CO2	0	0	0.6	0.7	184	40
CN(C)CCOC(=O)c1cn(Cc2ccccc2)c2ccccc12	0	1	1.1	0.9	7.0*	-8	ABCB6 blocker 1=95
O=c1[nH]c(O)c(N=Nc2ccc3c(c2)OCCO3)c(=O)[nH]1	1	37	0.3	1	104	69*
CC(C)CCCn1c(O)c(/C=C2/C=CC=N2)c(=O)[nH]c1=O	1	19	1.1	0.8	70*	-6	ABCB6 blocker 1=102
C[C@H]1COc2cccc(N3CCN(C)CC3)c2S(=O)(=O)N1	.	.	.	.	99	.
O=c1[nH]c(=S)[nH]c(O)c1N=Nc1ccc2c(c1)OCO2	0	-1	0.5	0.8	113	53*
CN1CCN(C(=O)COc2ccc(-c3nc4ccccc4s3)cc2)CC1	1	3	0	0.9	100	96*
COC(=O)C1=C(c2ccc3ccccc3c2)C[C@@H]2CC[C@H]1N2C(=O)NC(C)C	.	.	.	.	93	.
ClCC(Br)CBr (stereo unspecified)	.	.	.	.	101	.
Cc1cc(C(=O)CS(=O)(=O)c2ccccc2)cc(C)c1OC(=O)N(C)C	-1	2	0.2	0.8	100	78*
Cc1cccc(N2C(=O)NC(=O)/C(=C\c3ccc4c(c3)CCCN4Cc3ccccc3)C2=O)c1	50*	64	1.1	0.9	124	-8	ABCB1 confirm=1;ABCG2 confirm=-1;IgMXP3 autofluor=14*;CCRF-Adr fluor=59*
Cc1cc(C=C2C(=O)NC(=O)NC2=O)c(C)n1-c1ccc2c(c1)OCO2	0	-4	0.4	0.9	102	56*
Cc1ccc(S(=O)(=O)CC(=O)c2cc(C)c(OC(=O)N(C)C)c(C)c2)cc1	0	-1	1	0.7	83	-1
CCCNC(=O)N1[C@H]2CC[C@@H]1C(C(=O)OC)=C(c1ccc(-c3ccccc3)c(F)c1)C2	.	.	.	.	83	.
COC(=O)C1=C(c2cc3ccccc3o2)C[C@@H]2CC[C@H]1N2C(=O)N1CCC(C)CC1	.	.	.	.	102	.
